ChEMBL document CHEMBL1932924, “Design, synthesis, and biological evaluation of 4-phenylpyrrole derivatives as novel androgen receptor antagonists” (Bioorg Med Chem, 2012)
Values after ≈ are worked out from the molar mass of the structure shown.

What was measured:
[1] = target: T1, Androgen receptor (Homo sapiens, UniProt P10275); assay: Agonist activity at human androgen receptor expressed in COS7 cells assessed as luciferase activity after 24 hrs by reporter gene assay; format: functional, cell-based, COS-7
T1 sequence (P10275 whole entry): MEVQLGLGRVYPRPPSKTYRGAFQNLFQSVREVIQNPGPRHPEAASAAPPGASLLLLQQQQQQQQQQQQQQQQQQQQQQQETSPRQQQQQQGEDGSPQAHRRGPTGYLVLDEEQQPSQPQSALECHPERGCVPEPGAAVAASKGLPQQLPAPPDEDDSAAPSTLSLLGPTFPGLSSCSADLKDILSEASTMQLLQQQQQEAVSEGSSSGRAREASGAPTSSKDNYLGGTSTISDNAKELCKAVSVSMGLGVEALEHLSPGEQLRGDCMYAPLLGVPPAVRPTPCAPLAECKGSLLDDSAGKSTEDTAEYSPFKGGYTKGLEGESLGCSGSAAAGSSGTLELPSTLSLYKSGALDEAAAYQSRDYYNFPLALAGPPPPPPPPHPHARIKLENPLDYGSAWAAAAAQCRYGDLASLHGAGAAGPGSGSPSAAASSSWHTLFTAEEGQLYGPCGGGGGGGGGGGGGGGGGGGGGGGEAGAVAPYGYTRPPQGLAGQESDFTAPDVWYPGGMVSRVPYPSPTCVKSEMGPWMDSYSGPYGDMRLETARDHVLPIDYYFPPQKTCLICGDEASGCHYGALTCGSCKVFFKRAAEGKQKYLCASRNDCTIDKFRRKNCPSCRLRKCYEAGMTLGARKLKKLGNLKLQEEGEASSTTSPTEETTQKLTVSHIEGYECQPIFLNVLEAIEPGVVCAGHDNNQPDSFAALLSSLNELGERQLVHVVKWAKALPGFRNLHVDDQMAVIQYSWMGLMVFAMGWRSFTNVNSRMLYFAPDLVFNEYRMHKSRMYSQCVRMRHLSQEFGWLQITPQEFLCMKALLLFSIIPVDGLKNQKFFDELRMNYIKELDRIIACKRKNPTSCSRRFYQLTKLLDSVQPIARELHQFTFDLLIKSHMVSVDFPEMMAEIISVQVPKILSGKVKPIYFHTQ

[2] = target: T1, Androgen receptor; assay: Displacement of [17-alpha-methyl-3H]-mibolerone from human androgen receptor expressed in HEK293 derived FreeStyle293F cells after 3 hrs; format: cell-based
[3] = target: T2, Androgen receptor (Homo sapiens, UniProt P10275, W742C); assay: Antagonist activity at human androgen receptor W741C mutant expressed in COS7 cells assessed as inhibition of DHT-induced luciferase activity after 24 hrs by reporter gene assay; format: functional, cell-based, COS-7
T2 sequence (P10275 whole entry W742C): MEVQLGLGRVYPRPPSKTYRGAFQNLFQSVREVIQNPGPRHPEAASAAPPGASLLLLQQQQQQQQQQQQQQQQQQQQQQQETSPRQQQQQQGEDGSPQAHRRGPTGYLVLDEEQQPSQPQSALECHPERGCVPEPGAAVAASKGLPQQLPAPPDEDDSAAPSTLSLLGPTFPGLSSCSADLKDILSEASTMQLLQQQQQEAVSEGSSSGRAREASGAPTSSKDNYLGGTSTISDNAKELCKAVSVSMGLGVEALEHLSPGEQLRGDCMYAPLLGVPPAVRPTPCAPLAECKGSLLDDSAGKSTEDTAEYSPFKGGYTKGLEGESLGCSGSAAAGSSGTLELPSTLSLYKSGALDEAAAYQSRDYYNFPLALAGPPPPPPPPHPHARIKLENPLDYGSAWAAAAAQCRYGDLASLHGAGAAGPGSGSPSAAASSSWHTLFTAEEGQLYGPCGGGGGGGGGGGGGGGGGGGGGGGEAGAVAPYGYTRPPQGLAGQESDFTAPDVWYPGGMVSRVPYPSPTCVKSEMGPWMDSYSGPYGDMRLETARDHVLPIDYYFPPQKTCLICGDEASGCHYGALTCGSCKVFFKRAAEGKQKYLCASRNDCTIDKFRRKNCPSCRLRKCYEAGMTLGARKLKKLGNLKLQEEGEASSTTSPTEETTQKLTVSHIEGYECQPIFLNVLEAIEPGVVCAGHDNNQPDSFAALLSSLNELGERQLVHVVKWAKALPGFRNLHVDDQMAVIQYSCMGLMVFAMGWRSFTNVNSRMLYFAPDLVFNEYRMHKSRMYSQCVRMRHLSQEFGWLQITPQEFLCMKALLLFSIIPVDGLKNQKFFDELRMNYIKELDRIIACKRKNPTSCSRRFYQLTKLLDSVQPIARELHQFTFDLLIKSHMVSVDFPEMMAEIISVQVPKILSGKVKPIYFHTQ

[4] = target: T3, Androgen receptor (Homo sapiens, UniProt P10275, T878A); assay: Antagonist activity at human androgen receptor T877A mutant expressed in COS7 cells assessed as inhibition of DHT-induced luciferase activity after 24 hrs by reporter gene assay; format: functional, cell-based, COS-7
T3 sequence (P10275 whole entry T878A): as the sequence (P10275 whole entry W742C) above, with C742W, T878A counted along it

[5] = target: T1, Androgen receptor; assay: Antagonist activity at human androgen receptor expressed in COS7 cells assessed as inhibition of DHT-induced luciferase activity after 24 hrs by reporter gene assay; format: functional, cell-based, COS-7
[6] = Solubility in aqueous buffer solution at pH 6.8; format: physicochemical
Method in brief: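 DMSO stock added to aqueous buffer at pH 6.8 and incubated. Precipitate removed by filtration; filtrate concentration measured by HPLC.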

[7] = target: T2, Androgen receptor; assay: Agonist activity at human androgen receptor W741C mutant expressed in COS7 cells assessed as luciferase activity after 24 hrs by reporter gene assay; format: functional, cell-based, COS-7
[8] = target: T3, Androgen receptor; assay: Displacement of [17-alpha-methyl-3H]-mibolerone from human androgen receptor T877A mutant expressed in HEK293 derived FreeStyle293F cells after 3 hrs; format: cell-based
[9] = target: T3, Androgen receptor; assay: Agonist activity at human androgen receptor T877A mutant expressed in COS7 cells assessed as luciferase activity after 24 hrs by reporter gene assay; format: functional, cell-based, COS-7

In the case of Cc1c(C#N)c(-c2ccc(C#N)cc2)c(C)n1Cc1ccccc1, the EC50 [1] is reported as > 10 µM, the IC50 [2] is reported as 0.0014 µM and the IC50 [3] is reported as 0.38 µM. The IC50 [4] was 0.041 µM, the IC50 [5] was 0.04 µM and the solubility [6] was 0.35 µg/mL (≈ 1.12 µM). For the same molecule, the EC50 [7] was > 10 µM, the IC50 [8] was 0.003 µM and the EC50 [9] was > 10 µM.
For COC(=O)c1c(-c2ccccc2)c(C)n(Cc2ccccc2)c1C, the EC50 [1] was > 10 µM, the IC50 [2] was 0.13 µM and the IC50 [3] was 3.7 µM. The IC50 [4] was 1.3 µM, the IC50 [5] was 2.6 µM and the EC50 [7] was > 10 µM. For the same molecule, the IC50 [8] was 0.065 µM and the EC50 [9] was > 10 µM.
With Cc1c(C#N)c(-c2ccc(C#N)cc2)c(C)n1Cc1cncc(CO)c1 the EC50 [1] was > 10 µM, the IC50 [2] was 0.014 µM and the IC50 [3] was 0.6 µM. The IC50 [4] was 0.44 µM, the IC50 [5] was 0.1 µM and the solubility [6] was 3.5 µg/mL (≈ 10.2 µM). For the same molecule, the EC50 [7] was > 10 µM, the IC50 [8] was 0.15 µM and the EC50 [9] was > 10 µM.
With CCOC(=O)c1c(-c2ccc([N+](=O)[O-])cc2)c(C)n(-c2ccccc2)c1C the EC50 [1] was > 10 µM, the IC50 [2] was 0.55 µM and the IC50 [3] was > 10 µM. The IC50 [4] was 2.1 µM, the IC50 [5] was 4.3 µM and the EC50 [7] was > 10 µM. For the same molecule, the IC50 [8] was 0.22 µM and the EC50 [9] was > 10 µM.
With Cc1c(C(=O)O)c(-c2ccc([N+](=O)[O-])cc2)c(C)n1Cc1ccccc1 the EC50 [1] was > 10 µM, the IC50 [2] was 0.62 µM and the IC50 [3] was > 10 µM. For the same molecule, the IC50 [4] was 6.5 µM, the IC50 [5] was 8.7 µM and the EC50 [7] was > 10 µM. For the same molecule, the IC50 [8] was 0.19 µM and the EC50 [9] was > 10 µM.
For COC(=O)c1c(-c2ccc(C#N)cc2)c(C)n(Cc2ccccc2)c1C, the EC50 [1] was > 10 µM, the IC50 [2] was 0.027 µM and the IC50 [3] was 0.71 µM. The IC50 [4] was 0.12 µM, the IC50 [5] was 0.27 µM and the EC50 [7] was > 10 µM. For the same molecule, the IC50 [8] was 0.023 µM and the EC50 [9] was > 10 µM.
Molecule Cc1c(C#N)c(-c2ccc(C#N)cc2)c(C)n1Cc1cccnc1 has an EC50 [1] of 2.2 µM, an IC50 [2] of 0.0034 µM and an IC50 [3] of 0.18 µM. The IC50 [4] was 0.19 µM, the IC50 [5] was 0.065 µM and the solubility [6] was 5.1 µg/mL (≈ 16.3 µM). For the same molecule, the EC50 [7] was 3.6 µM, the IC50 [8] was 0.023 µM and the EC50 [9] was > 10 µM.
In the case of Cc1c(C#N)c(-c2ccc(C#N)cc2)cn1Cc1cnc(Cl)c(CO)c1, the EC50 [1] is reported as > 10 µM, the IC50 [2] is reported as 0.078 µM and the IC50 [3] is reported as 0.76 µM. The IC50 [4] was 0.91 µM, the IC50 [5] was 0.17 µM and the EC50 [7] was > 10 µM. The IC50 [8] was 0.16 µM and the EC50 [9] was > 10 µM.
With CC(=O)c1c(-c2ccc([N+](=O)[O-])cc2)c(C)n(Cc2ccccc2)c1C the EC50 [1] was > 10 µM, the IC50 [2] was 0.39 µM and the IC50 [3] was 6.5 µM. The IC50 [4] was 0.9 µM, the IC50 [5] was 4.6 µM and the EC50 [7] was > 10 µM. The IC50 [8] was 0.13 µM and the EC50 [9] was > 10 µM.
In the case of Cc1c(CO)c(-c2ccc([N+](=O)[O-])cc2)c(C)n1Cc1ccccc1, the EC50 [1] is reported as > 10 µM, the IC50 [2] is reported as 0.3 µM and the IC50 [3] is reported as > 10 µM. The IC50 [4] was 0.66 µM, the IC50 [5] was 3.8 µM and the EC50 [7] was > 10 µM. For the same molecule, the IC50 [8] was 0.092 µM and the EC50 [9] was > 10 µM.
With CCOC(=O)c1c(-c2ccc([N+](=O)[O-])cc2)c(C)n(C(=O)c2ccccc2)c1C the EC50 [1] was > 10 µM, the IC50 [2] was 0.15 µM and the IC50 [3] was 7.7 µM. For the same molecule, the IC50 [4] was 1.5 µM, the IC50 [5] was 2.4 µM and the EC50 [7] was > 10 µM. For the same molecule, the IC50 [8] was 0.085 µM and the EC50 [9] was > 10 µM.
